# Screening data as filed in PubChem.
# Most compounds without a hit are left out; they make up all but 4.3% or so of the library.
# TAAR1 agonist: human TAAR1 agonism; Q96RJ0; CHO RD-HGA16 TAAR1, Fluo-8 calcium fluorescence; vehicle wells 0%, saturating PEA agonist 100%; activation, % at 3 µM; 0.99% of 360,000 active; AID 624467;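 active = activation above the mean activation of all test compounds in the run plus 3 SD, cut at about 38% in these data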
#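 Assay system: CHO-derived RD-HGA16 cells with stable Gα16 and human TAAR1; timing: 17-24 h seeding, 75 min 37 °C dye, 30 min RT; read-out: % activation from peak over basal fluorescence ratio, DMSO-to-PEA scaled; measured by: kinetic Fluo-8 calcium fluorescence; benchmarks: low control DMSO, high control PEA (EC100); doses: 3 µM single concentration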
# TAAR1 antagonist: antagonists of human TAAR1; 1.5% of 360,000 active; inhibition, % at 3 µM; CHO RD-HGA16 TAAR1, Fluo-8 calcium fluorescence, antagonist; AID 624466;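 active = inhibition above a per-plate cutoff, the mean inhibition of test compounds on that plate plus 3 SD, cut at about 49% in these data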;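 also: 0% = DMSO plus EC80 beta-PEA response and 100% = DMSO alone without agonist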
#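 test system = CHO RD-HGA16 cells bearing hTAAR1 | replication = singlicate | controls = DMSO-only wells and EC80 β-PEA-stimulated wells | reagent = EC80 β-phenethylamine stimulus | read-out basis = percent inhibition of PEA-evoked calcium signal, max/basal emission ratio | schedule = seeding 17-24 h prior, 75-min 37 °C, 30-min RT dye loading | signal = kinetic Fluo-8 calcium fluorescence measurement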
# OX1R antag-1: OX1R (human) antagonism | O43613 | 1.8% of 330,000 active | inhibition, % at 6.6 µM | OX1R-expressing cells, FRET antagonist read-out; in the data active = inhibition mostly above about 38%, no sharp cut-off; inactive = mostly below about 40%;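 also: 0% = agonist challenge alone and 100% = reference antagonist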
# Target sequence (O43613 whole entry, looked up): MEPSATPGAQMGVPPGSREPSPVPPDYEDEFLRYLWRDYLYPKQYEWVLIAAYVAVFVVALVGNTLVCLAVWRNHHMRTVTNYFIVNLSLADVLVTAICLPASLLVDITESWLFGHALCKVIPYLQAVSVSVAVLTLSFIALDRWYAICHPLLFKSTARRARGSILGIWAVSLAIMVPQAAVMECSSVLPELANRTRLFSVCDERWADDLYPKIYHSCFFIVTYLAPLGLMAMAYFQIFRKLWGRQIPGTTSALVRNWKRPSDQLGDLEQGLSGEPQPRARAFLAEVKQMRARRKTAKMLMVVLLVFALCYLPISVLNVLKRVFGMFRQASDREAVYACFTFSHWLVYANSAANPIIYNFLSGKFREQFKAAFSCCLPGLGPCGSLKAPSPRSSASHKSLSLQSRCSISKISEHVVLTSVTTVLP
# GalR3 antagonist: antagonists of human GalR3. O60755. HEK293 GalR3-CNG cAMP membrane potential fluorescence; galR3 body fused to GalR1 C-terminus. inhibition, % at 3 µM. 0.44% of 360,000 active;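 active = inhibition above the screen-wide average plus 3 SD, cut at about 13% in these data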;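 also: forskolin and galanin both at EC90 stimulate the cells; cAMP rise reported by CNG channel membrane potential dye signal; 0% = forskolin plus galanin with DMSO and 100% = forskolin alone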
# OX1R antag-2: human HCRTR1 antagonism; O43613; CHO/OX1R cells, Fluo-8 calcium fluorescence, orexin A; inhibition, % at 5 µM; 0.43% of 330,000 active; AID 434989;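 active = inhibition above its plate's threshold, mean inhibition of all tested compounds on the plate plus 3 SD, cut at about 37% in these data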;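 also: 0% = orexin A challenge wells and 100% = SB-334867-A antagonist wells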
# CHO parental Ca: signal in parental CHO cells, OX1R antagonist counter-screen | inhibition, % at 5.6 µM | parental CHO-K1, ATP-induced calcium, Fluo-8 fluorescence | AID 463079 | 0.63% of 330,000 active;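 active = inhibition above that plate's mean sample inhibition plus 3 SD, cut at about 26% in these data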;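 also: 0% = ATP-challenged DMSO wells and 100% = DMSO wells without ATP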
#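 Test system: untransfected parental CHO cell line. Compound: one dose, 5.6 µM nominal. Detection: intracellular calcium via Fluo-8 no-wash fluorescent dye. Measure: % inhibition. Benchmarks: ATP-challenged DMSO wells low, unchallenged DMSO wells high.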
# GalR3 conf: GalR3 (human) antagonism, confirmation; HEK293 GalR3 CNG cAMP biosensor, membrane potential fluorescence; galR3 fused to GalR1 carboxy tail; challenged with forskolin and galanin at EC90; AID 652245; shares compounds with GalR3 antagonist; inhibition, % at 3 µM; 59% of 1,600 active;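 active = inhibition above the primary screen's cutoff, the mean inhibition of all screened compounds plus 3 SD, cut at about 13% in these data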;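 also: 0% = forskolin plus galanin and 100% = forskolin alone with DMSO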
# HEK-CNG parental: parental cell agonism counter-screen for GalR3 antagonists | shares compounds with GalR3 antagonist | HEK293-CNG parental cells, cAMP membrane potential fluorescence; normalised: DMSO wells 0%, forskolin wells 100% | activation, % at 3 µM | 10% of 1,600 active | AID 652268; in the data active = activation above about 1.3%
# * hit, by the source's call; · = no result given.
SMILES,TAAR1 agonist,TAAR1 antagonist,OX1R antag-1,GalR3 antagonist,OX1R antag-2,CHO parental Ca,GalR3 conf,HEK-CNG parental
COc1ccc(-c2ccc(-c3cc(=O)oc4c(C(C)C)ccc(C)c34)cc2)cc1,5,-28,7,23*,-6,-19,13*,0
CCN(CC(=O)Nc1c(F)cccc1F)C(=O)c1cccc(-n2cnnn2)c1,4,-10,·,0,·,·,·,·
Cc1[nH]c(=O)[nH]c(=S)c1C(=O)Nc1ccc(Cl)c(Cl)c1,5,9,10,-8,6,-3,·,·
O=C(Nc1ccc(Cl)cc1)c1cccc(N2C(=O)C3C4CCC(C4)C3C2=O)c1 (configuration not stated),11,31,17,92*,-26,-20,-1,0
CCC(Sc1nc2n[nH]c(C)c2c(=N)n1-c1cccc(Cl)c1C)C(=O)N(CC)CC (configuration not stated),9,7,6,17*,-4,-35,71*,1
CC(C)c1ccc(NC(=O)[C@H](NC(=O)[C@@H]2Cc3ccccc3CN2)c2ccccc2)cc1,12,-9,15,-2,-22,-23,·,·
O=C1OCc2ccc(NC(=O)c3sccc3Cl)cc21,3,-8,29,15*,-11,-2,7,0
Cc1ccc(N2CC(C(=O)N3CCC(C(=O)NCCCOC(C)C)CC3)CC2=O)cc1 (configuration not stated),6,-6,23,-7,-19,-11,·,·
NC(=O)c1sc(=S)n2c1[nH]c(=O)c1sccc12,7,-5,-2,67*,0,7,-3,1
COc1ccc(NC(=O)CSc2ncccc2C(=O)OC(C)C)cc1OC,12,10,22,28*,6,18,13*,0
Cn1c(Cc2cccs2)nnc1SCC(=O)N1CCCc2ccccc21,2,1,4,-2,-10,0,·,·
CCN(C(=O)CSc1nnc(-c2c[nH]c3ccccc23)n1C1CC1)C1CCS(=O)(=O)C1 (configuration not stated),7,-23,4,-4,-14,-2,·,·
O=c1c(Cl)c(NCC2CCCO2)cnn1C12CC3CC(CC(C3)C1)C2 (configuration not stated),-2,-33,12,15*,-16,8,33*,0
C=CC[C@@H](CC(=O)N(CCO)Cc1ccccc1)C(=O)N[C@H](COC(=O)[C@@H](CC=C)CC(=O)OC(C)(C)C)c1ccccc1,8,45,-2,-8,-17,-28,·,·
CCOc1ccc(NC(=O)c2ccc(CN3CCc4ccccc4C3)cc2)cc1,4,-23,-10,103*,-22,-12,108*,0
CCC(=O)c1ccc(OCC(=O)O)cc1,-1,-16,·,·,·,·,-2,0
CC(=O)c1cccc(NC(=O)CCCCCn2nnc3ccccc3c2=O)c1,6,-8,·,-1,·,·,·,·
O=C(CSc1nnc(NC2CCCCC2)s1)Nc1ccc2c(c1)C(=O)c1ccccc1C2=O,0,-13,22,-2,-17,-22,·,·
CCOC(=O)Nc1cccc(NC(=O)c2ccccc2F)c1,5,-8,32,19*,-10,0,-3,0
O=C1c2ccc(Oc3ccc4c(c3)C(=O)N(CCCCO)C4=O)cc2C(=O)N1CCCCO,18,30,73,-3,0,-9,·,·
COc1cc(/C=C2\SC(=S)N(NS(=O)(=O)c3ccccc3)C2=O)cc(OC)c1OC,-6,-6,36,2,-28,-28,·,·
CCOC(=O)C1CCN(C(=O)Cc2cccc3ccccc23)CC1,5,9,23,16*,-28,-7,0,0
Nc1ncnc2c1ncn2[C@@H]1O[C@H](CO)C[C@H]1O,1,-21,12,16*,-4,-2,30*,0
CCOC(=O)c1ccc(NC(=O)c2ccc(CN3CCOCC3)cc2)cc1,14,20,28,94*,-16,-1,110*,0
CCCc1cc(=O)oc2c3c(cc(OCC(=O)NCc4ccncc4)c12)OC(C)(C)CC3,2,49*,12,15*,-30,-21,7,0
SMILES,TAAR1 agonist,TAAR1 antagonist,OX1R antag-1,GalR3 antagonist,OX1R antag-2,CHO parental Ca,GalR3 conf,HEK-CNG parental
CCOC(=O)C1(C)CCCN1C(=O)c1ccccc1F (configuration not stated),0,-7,·,-6,·,·,·,·
CCN(CC)Cc1c(O)ccc2cc(-c3nc4ccccc4n3C)c(=O)oc12,2,5,16,-9,12,-9,·,·
C=CC[C@@H](CC(=O)N[C@@H](CO)Cc1ccccc1)C(=O)N[C@H](COC(=O)[C@@H](CC=C)CC(=O)OC(C)(C)C)Cc1ccccc1,0,-3,4,-4,-4,-3,·,·
COc1ccc(NC(=O)C2Cc3c(-c4cccc(C(C)=O)c4)ccnc3O2)cc1OC (configuration not stated),29,4,·,61*,·,·,104*,0
COC(=O)N/N=C(\CCC(=O)O)c1cccs1,0,-7,17,-3,2,1,·,·
O/N=C(\c1ccc(Cl)cc1Cl)c1ncc(C(F)(F)F)cc1Cl,-1,0,10,-4,-15,5,·,·
O=C(Nc1csc([N+](=O)[O-])c1)Nc1c(Cl)cccc1Cl,1,4,23,-4,-7,-6,·,·
COCCN(CC(=O)Nc1cccc(C)c1C)C(=O)C1CCN(S(=O)(=O)c2ccccc2)CC1,0,-9,·,0,·,·,·,·
CCOC(=O)C(NCc1ccc(OC)cc1)(NC(C)=O)C(F)(F)F (configuration not stated),-1,18,17,-5,0,-10,·,·
COC(=O)[C@]12C[C@H](CC(=O)NCCC(C)C)C(=O)N(Cc3ccccc3)C1=C[C@H](C1CCCC1)O[C@@H]2C,-1,-34,·,-3,·,·,·,·
O=C1N=c2ccccc2=C1c1sc(=S)n(-c2ccc(O)cc2)c1O,0,-11,9,13*,-11,31,7,-2
CCCCCc1ccc(OCCC[n+]2ccccc2)c(CCCCC)c1,27,-22,3,31*,0,4,36*,1.8*
